# Where no end group is shown, it is not given here.
# Assays:
# ACx VIP cells [1] = assay: whole-cell current-clamp, membrane potential, ACx VIP cells; type: cell-based, mouse
# ACx SST cells [2] = assay: whole-cell current-clamp, membrane potential, ACx SST cells; type: cell-based, mouse; settings: ACx (and M1), compared to VIP cells
# ACx PVALB cells [3] = assay: whole-cell current-clamp, membrane potential, ACx PVALB cells; type: cell-based, mouse
# [4] = test system: ACx pyramidal (Pyr) cells; assay: whole-cell current-clamp, membrane potential, ACx pyramidal cells; type: cell-based, mouse; settings: ACx (and M1), compared to VIP cells
# [5] = test system: motor cortex (M1) VIP cells; assay: whole-cell current-clamp, membrane potential, motor cortex VIP cells; type: cell-based, mouse; settings: CPP, gabazine
# motor cortex SST cells [6] = assay: whole-cell current-clamp, membrane potential, motor cortex SST cells; type: cell-based, mouse; settings: GRP; bath with NBQX, CPP, gabazine, CGP and TTX; 10 cells
# motor cortex PVALB cells [7] = assay: whole-cell current-clamp, membrane potential, motor cortex PVALB cells; type: cell-based, mouse; settings: GRP; bath with NBQX, CPP, gabazine, CGP and TTX; 15 cells
# [8] = test system: motor cortex pyramidal cells; assay: whole-cell current-clamp, membrane potential, motor cortex pyramidal cells; type: cell-based, mouse; settings: GRP; bath with NBQX, CPP, gabazine, CGP and TTX; 10 cells
# L3/4 ACx VIP cells = assay: spike probability of VIP cells upon optogenetic stimulation of thalamic inputs; type: cell-based, mouse
# Method in brief: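 L3/4 auditory cortex VIP cells, identified by EGFP in Vip-EGFP or Vip-IRES-Cre x H2B-EGFP mice, were recorded whole-cell in current clamp with low-Cl⁻ K⁺-based solution at 30-32°C. Thalamic inputs were stimulated with 1 s bursts of 5 ms light pulses at 20 Hz every 20 s. […] Spontaneous and evoked spikes were counted.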
# [9] = test system: auditory cortex VIP cells; assay: GCaMP acute slice Ca2+ imaging, ACx VIP cells; type: cell-based, mouse
# ACx SST cells [10] = assay: IPSC frequency, ACx SST cells; type: cell-based, mouse; settings: GRP bath, NBQX and CPP, TTX-sensitive; n=10
# ACx PVALB cells [11] = assay: IPSC frequency, ACx PVALB cells; type: cell-based, mouse; settings: GRP bath, NBQX and CPP, TTX-sensitive; n=10
# ACx Pyr cells = assay: IPSC frequency, ACx Pyr cells; type: cell-based, mouse; settings: GRP bath, NBQX and CPP
# Method in brief: (§1)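 Whole-cell voltage clamp at −70 mV in acute coronal slices at 30-32°C, with 3-4 MΩ pipettes. The pipette held K⁺-based high-Cl⁻ solution (127.5 mM KCl, pH 7.3), and the bath held NBQX and CPP at 10 μM each.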
# motor cortex SST cells [12] = assay: IPSC frequency, motor cortex SST cells; type: cell-based, mouse; settings: GRP bath, NBQX and CPP
# Method in brief: as §1
# motor cortex PVALB cells [13] = assay: IPSC frequency, motor cortex PVALB cells; type: cell-based, mouse; settings: GRP bath, NBQX and CPP
# Method in brief: as §1
# ACx PVALB cells [14] = assay: EPSC frequency, ACx PVALB cells; type: cell-based, mouse; settings: GRP bath, gabazine; n = 10
# Method in brief: (§2)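 Acute coronal slices were incubated in oxygenated Ringer's at 32°C for ~15 min, then held at RT. SST and PVALB cells were identified in Sst-EGFP or Pvalb-EGFP mice. Whole-cell recordings were made at 30-32°C, voltage-clamped at −70 mV, with K⁺-gluconate low-Cl⁻ pipette solution and 10 μM gabazine.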
# ACx SST cells [15] = assay: EPSC frequency, ACx SST cells; type: cell-based, mouse; settings: GRP bath, gabazine; n = 11
# Method in brief: as §2
# M1 PVALB cells = assay: EPSC frequency, M1 PVALB cells; type: cell-based, mouse; settings: GRP bath, gabazine; n = 10
# Method in brief: as §2
# M1 SST cells = assay: EPSC frequency, M1 SST cells; type: cell-based, mouse; settings: GRP bath, gabazine; n = 9
# Method in brief: as §2
# SST cells = assay: EPSC frequency, SST cells, ACx and M1 together; type: cell-based, mouse; settings: GRP bath
# Method in brief: as §2
# [16] = test system: Vip+ and glutamatergic cells, motor cortex; assay: immediate early gene; type: in vivo, mouse
# Method in brief: (§3)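 Brains were frozen 45 min later for Fos and Npas4 FISH. Expression was the cell area covered by label, in manually drawn ROIs across all layers, 2-3 slices per mouse. Right-hemisphere values were normalized to the left-hemisphere mean per cell type.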
# [17] = test system: Sst+ and Pvalb+ cells, motor cortex; assay: immediate early gene; type: in vivo, mouse
# Method in brief: as §3
# ACx VIP cells [18] = assay: in vivo fiber photometry of GCaMP in ACx VIP cells, cannula infusion; design: species or system mouse; settings: 2 μl, 300 μM GRP and TAMRA-GRP, 100 nl/min into visual cortex; n = 3 (grpLight1.2) and 8 (GCaMP) mice
# Method in brief: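 Decay was corrected by an exponential fit to trace minima (5000-point sliding window). Autofluorescence measured in fluorophore-free implanted mice was subtracted, and GCaMP was normalized to mean mBeRFP fluorescence.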
# [19] = test system: grpLight (GRPR/cpGFP sensor); assay: grpLight GRP sensor characterization; type: cell-based, human
# GRP receptor (GRPR) [20] = settings: ref Kroog et al., 1995; cited from earlier work
# grpLight in ACx = assay: in vivo dual-color photometry of grpLight and TAMRA-GRP, diffusion in cortex; design: species or system mouse; settings: infusion into distant cortical area
# [21] = TAMRA-GRP imaging in acute brain slices, flow-in delay; design: species or system mouse; settings: 300 nM, bath
# Method in brief: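 Non-fluorescent acute brain slices were imaged through a 650/100 nm emission filter. […] Arrival in the bath was defined as the first time point at which fluorescence rose 2 SD above baseline.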
# GRP receptor (GRPR) [22] = assay: binding to GRP receptor; settings: statement in method; no data shown
# [23] = 300 nM GRP, male mice, NBQX, CGP
# [24] = 1372 responding VIP cells, male auditory cortex, GRP bath
substance,measurement,setting,value
"VSTGAGGGTVLAKMYPRGSHWAVGHLM-NH2 [GRP, gastrin-releasing peptide]",depolarization in female compared to male mice,ACx VIP cells [1]; 300 nM GRP,non-significantly larger depolarization compared to male mice
same,"mean depolarization, female mice","ACx VIP cells [1]; 300 nM GRP, bath NBQX, CPP, gabazine, CGP and TTX, mean ± SEM, 10 cells (Fig. S3C)",8.62 ±1.11 mV
same,duration of burst-like firing activity,"ACx VIP cells [1]; 300 nM for 2 min, male mice",> 1 min
same,neurons with long-lasting burst-like firing activity,"ACx VIP cells [1]; 300 nM for 2 min, male mice",3 out of 10
same,VIP cells that depolarize upon GRP bath application,"ACx VIP cells [1]; 300 nM for 2 min, male mice, acute slices, 30-32°C",7 out of 10
same,dependence of depolarization on concentration,"ACx VIP cells [1]; Fig. 3C, 6-10 cells per group",concentration-dependent
same,"GRP-evoked depolarization, SST cells",ACx SST cells [2],significantly smaller than in VIP cells
same,"GRP-evoked depolarization, PVALB cells","ACx PVALB cells [3]; ACx (and M1), compared to VIP cells",significantly smaller than in VIP cells
same,PVALB cell depolarization vs control recordings without GRP,ACx PVALB cells [3]; Fig. S3D,No significant difference
same,"GRP-evoked depolarization, Pyr cells",[4],significantly smaller than in VIP cells
same,M1 VIP neurons with burst-like activity,[5]; [23],3 out of 10
same,VIP cells in M1 that depolarized,[5]; [23],9 out of 10
same,"depolarization, motor cortex VIP","[5]; GRP, bath with NBQX, CGP and TTX, 6 cells",9.38 ± 1.28 mV
same,"depolarization, motor cortex SST",motor cortex SST cells [6],1.39 ± 0.74 mV
same,"depolarization, motor cortex PVALB",motor cortex PVALB cells [7],1.78 ± 0.45 mV
same,"depolarization, motor cortex pyramidal",[8],0.56 ± 0.49 mV
same,"average spontaneous spike rate prior to stimulation, after GRP","L3/4 ACx VIP cells; 0 ± 0 Hz before GRP, n = 5 cells",0.09 ± 0.08 Hz
same,average evoked spike probability after GRP,"L3/4 ACx VIP cells; 300 nM GRP bath for 2 min, 14 ± 9% before GRP, 5 ms pulses at 20 Hz, n = 5 cells",52 ± 16%
same,effect on spontaneous spike rate prior to stimulation onset,L3/4 ACx VIP cells; GRP bath,without increasing spontaneous spike rate
same,effect on evoked spike probability,L3/4 ACx VIP cells; optogenetic stimulation of thalamo-cortical afferents,significantly increased the evoked spike probability
same,GCaMP peak latency,[9]; [24],156.9 ± 1.5 s
same,GCaMP response start,[9]; [24],99.4 ± 0.9 s
same,lowest concentration that increased GCaMP fluorescence in most VIP cells,"[9]; ACx of male and female mice and M1, bath application",3 nM
same,cells with Ca2+ oscillations with TTX,"[9]; GRP, with TTX",14%
same,VIP cells with phasic (oscillatory) GCaMP fluctuations,"[9]; GRP, without TTX, NBQX, CPP, gabazine, CGP",26%
same,"GCaMP fluorescence change ΔF/FKCl, female","[9]; median (IQR), female auditory cortex, 580 cells in 14 slices, 300 nM GRP, 2 min, 32°C",11.8 (15.6) % ΔF/FKCl
same,latency of Ca2+ increases after TAMRA-GRP levels increased,[9]; start GCaMP vs start TAMRA-GRP,12 s
same,SST cells with increased IPSC frequency,ACx SST cells [10],60%
same,PVALB cells with increased IPSC frequency,ACx PVALB cells [11],40%
same,Pyr cells with increased IPSC frequency,ACx Pyr cells,1 out of 10
same,"SST cells with increased IPSC frequency, M1",motor cortex SST cells [12],4 out of 10
same,"mean increase in IPSC frequency, M1 SST",motor cortex SST cells [12]; n = 10,13.28 ± 5.97 Hz
same,"PVALB cells with increased IPSC frequency, M1",motor cortex PVALB cells [13],3 out of 10
same,"mean increase in IPSC frequency, M1 PVALB",motor cortex PVALB cells [13]; n = 10,4.59 ± 2.00 Hz
same,"mean increase in EPSC frequency, ACx PVALB",ACx PVALB cells [14],1.95 ± 1.43 Hz
same,"mean increase in EPSC frequency, ACx SST",ACx SST cells [15],1.86 ± 1.15 Hz
same,"mean increase in EPSC frequency, M1 PVALB",M1 PVALB cells,0.69 ± 0.80 Hz
same,"mean increase in EPSC frequency, M1 SST",M1 SST cells,1.61 ± 0.97 Hz
same,effect on EPSC frequency,SST cells; SST and PVALB cells,hardly affected
same,SST cells with increased EPSC frequency,SST cells; gabazine,2 out of 20
same,Npas4 expression in Vip-IRES-Cre;Grpr fl/y mice,"[16]; 3 μM GRP into M1, vs control mice",significantly smaller
same,"Npas4 expression, Vip+ and glutamatergic cells",[16]; 3 μM GRP into right M1,significantly increased expression
same,"Fos expression ipsilateral to injection, Vip+ and glutamatergic cells","[16]; 200 nl of 3 μM GRP into right M1, anaesthetized mice, FISH at 45 min",strong increase in Fos
same,"Npas4 expression, Sst+ and Pvalb+ cells",[17]; 3 μM GRP into right M1,but not Sst^+ and Pvalb^+ cells
same,"Fos expression, Sst+ and Pvalb+ cells",[17]; 200 nl of 3 μM GRP into right M1,without changes in expression
same,onset of functional effect on VIP cell Ca2+ vs grpLight detection,ACx VIP cells [18],functional effects on these cells in vivo well before photometric detection of changes in grpLight fluorescence
same,concentrations detectable by grpLight,[19],nanomolar concentrations
same,binding to GRPR,GRP receptor (GRPR) [20],high affinity and selectivity
VSTGAGGGTVLAKMYPRGSHWAVGHLM-NH2 [TAMRA-GRP],grpLight fluorescence change in ACx following infusion,grpLight in ACx,long-lasting increases minutes after the start of GRP infusion
same,"TAMRA-GRP fluorescence peak latency, range","[21]; 3 slices, range",156.4 to 162.8 s
same,"TAMRA-GRP fluorescence response start, range","[21]; 3 slices, range",79 to 95 s
same,TAMRA-GRP fluorescence peak latency,[21]; mean of 3 slices,160.3 s
same,TAMRA-GRP fluorescence response start,[21]; mean of 3 slices,87.4 s
same,efficiency as GRPR ligand,GRP receptor (GRPR) [22],very inefficient GRPR ligand
